How the values were obtained:
[1] = target: Receptor-type tyrosine-protein kinase FLT3 (Homo sapiens) (UniProt P36888); assay: Inhibition of FLT3 (unknown origin) assessed as residual activity at 0.1 uM preincubated for 20 min followed by [gamma33P]ATP addition and measured after 120 mins by Hotspot assay relative to control; conditions: time 140.0 min
In short: (§1)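 Radiometric HotSpot kinase assay. Kinase and substrate are combined in 20 mM Hepes pH 7.5, 10 mM MgCl2, 1 mM EGTA, 0.02% Brij35, 0.02 mg/mL BSA, 0.1 mM Na3VO4, 2 mM DTT and 1% DMSO. Compound is added and preincubated 20 min at room temperature. The reaction starts with ATP plus 33P-ATP at 10 µM final and runs 120 min at 25 °C. Filter-binding read-out, given as % activity remaining versus DMSO.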

[2] = target: Serine/threonine-protein kinase PAK 3 (Homo sapiens) (UniProt O75914); assay: (§2) Inhibtion of full length recombinant human N-terminal GST/His6-tagged PAK3 expressed in sf9 insect cells assessed as residual activity at 0.1 uM using tetra LRRWSLG as substrate preincubated for 20 min followed by [gamma33P]ATP addition and measured after 120 mins by Hotspot assay relative to control; conditions: time 140.0 min; in short: as §1
[3] = target: Serine/threonine-protein kinase PAK 2 (Homo sapiens) (UniProt Q13177); assay: as §2, with “of” for “of full length”, “PAK2 (D3 to R524 residues)” for “PAK3”, “RRRLSFAEPG” for “tetra LRRWSLG”; conditions: time 140.0 min; in short: as §1
[4] = target: Mitogen-activated protein kinase kinase kinase kinase 1 (Homo sapiens) (UniProt Q92918); assay: Inhibition of MAP4K1 (unknown origin) assessed as residual activity at 0.1 uM preincubated for 20 min followed by [gamma33P]ATP addition and measured after 120 mins by Hotspot assay relative to control; conditions: time 140.0 min; in short: as §1
[5] = target: ALK tyrosine kinase receptor (Homo sapiens) (UniProt Q9UM73); assay: Inhibition of ALK (unknown origin) assessed as residual activity at 0.1 uM preincubated for 20 min followed by [gamma33P]ATP addition and measured after 120 mins by Hotspot assay relative to control; conditions: time 140.0 min; in short: as §1
[6] = target: Mast/stem cell growth factor receptor Kit (Homo sapiens) (UniProt P10721); assay: Inhibition of c-Kit (unknown origin) assessed as residual activity at 0.1 uM preincubated for 20 min followed by [gamma33P]ATP addition and measured after 120 mins by Hotspot assay relative to control; conditions: time 140.0 min; in short: as §1
[7] = target: Tyrosine-protein kinase JAK1 (Homo sapiens) (UniProt P23458); assay: Inhibition of JAK1 (unknown origin) assessed as residual activity at 0.1 uM preincubated for 20 min followed by [gamma33P]ATP addition and measured after 120 mins by Hotspot assay relative to control; conditions: time 140.0 min; in short: as §1
[8] = target: Serine/threonine-protein kinase PAK 5 (Homo sapiens) (UniProt Q9P286); assay: Inhibtion of recombinant human PAK5 expressed in baculovirus infected sf9 insect cells assessed as residual activity at 0.1 uM using RRRLSFAEPG as substrate preincubated for 20 min followed by [gamma33P]ATP addition and measured after 120 mins by Hotspot assay relative to control; conditions: time 140.0 min; in short: as §1
[9] = target: Mitogen-activated protein kinase 14 (Homo sapiens) (UniProt Q16539); assay: Inhibition of P38alpha (unknown origin) assessed as residual activity at 0.1 uM preincubated for 20 min followed by [gamma33P]ATP addition and measured after 120 mins by Hotspot assay relative to control; conditions: time 140.0 min; in short: as §1
[10] = target: Serine/threonine-protein kinase PAK 4 (Homo sapiens, UniProt O96013); assay: Inhibtion of full length recombinant human N-terminal GST/His6-tagged PAK4 expressed in baculovirus infected sf9 insect cells assessed as residual activity at 0.1 uM using tetra LRRWSLG as substrate preincubated for 20 min followed by [gamma33P]ATP addition and measured after 120 mins by Hotspot assay relative to control; conditions: time 140.0 min; in short: as §1
[11] = target: Epidermal growth factor receptor (Homo sapiens) (UniProt P00533); assay: Inhibition of EGFR (unknown origin) assessed as residual activity at 0.1 uM preincubated for 20 min followed by [gamma33P]ATP addition and measured after 120 mins by Hotspot assay relative to control; conditions: time 140.0 min; in short: as §1
[12] = target: Serine/threonine-protein kinase B-raf (Homo sapiens) (UniProt P15056); assay: Inhibition of BRAF (unknown origin) assessed as residual activity at 0.1 uM preincubated for 20 min followed by [gamma33P]ATP addition and measured after 120 mins by Hotspot assay relative to control; conditions: time 140.0 min; in short: as §1
HCT-116 = assay: Antiproliferative activity against human HCT-116 cells assessed as growth inhibition at 1 uM after 72 hrs by Cell Titer-Glo assay relative to control; format: functional; conditions: read-out: GI
In short: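 Cells kept at 37 °C in 5% CO2 and plated at 4000 per well. Treated with compound for 72 h. Viability read by CellTiter-Glo luminescence. Each compound run in duplicate, data as means ± SD.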

[13] = target: Tyrosine-protein kinase BTK (Homo sapiens) (UniProt Q06187); assay: Inhibition of BTK (unknown origin) assessed as residual activity at 0.1 uM preincubated for 20 min followed by [gamma33P]ATP addition and measured after 120 mins by Hotspot assay relative to control; conditions: time 140.0 min; in short: as §1
[14] = target: Ephrin type-A receptor 1 (Homo sapiens) (UniProt P21709); assay: Inhibition of EPHA1 (unknown origin) assessed as residual activity at 0.1 uM preincubated for 20 min followed by [gamma33P]ATP addition and measured after 120 mins by Hotspot assay relative to control; conditions: time 140.0 min; in short: as §1
[15] = target: Tyrosine-protein kinase ABL1 (Homo sapiens) (UniProt P00519); assay: Inhibition of ABL1 (unknown origin) assessed as residual activity at 0.1 uM preincubated for 20 min followed by [gamma33P]ATP addition and measured after 120 mins by Hotspot assay relative to control; conditions: time 140.0 min; in short: as §1
Tyrosine-protein kinase ABL1 (Homo sapiens), sequence (P00519 whole entry): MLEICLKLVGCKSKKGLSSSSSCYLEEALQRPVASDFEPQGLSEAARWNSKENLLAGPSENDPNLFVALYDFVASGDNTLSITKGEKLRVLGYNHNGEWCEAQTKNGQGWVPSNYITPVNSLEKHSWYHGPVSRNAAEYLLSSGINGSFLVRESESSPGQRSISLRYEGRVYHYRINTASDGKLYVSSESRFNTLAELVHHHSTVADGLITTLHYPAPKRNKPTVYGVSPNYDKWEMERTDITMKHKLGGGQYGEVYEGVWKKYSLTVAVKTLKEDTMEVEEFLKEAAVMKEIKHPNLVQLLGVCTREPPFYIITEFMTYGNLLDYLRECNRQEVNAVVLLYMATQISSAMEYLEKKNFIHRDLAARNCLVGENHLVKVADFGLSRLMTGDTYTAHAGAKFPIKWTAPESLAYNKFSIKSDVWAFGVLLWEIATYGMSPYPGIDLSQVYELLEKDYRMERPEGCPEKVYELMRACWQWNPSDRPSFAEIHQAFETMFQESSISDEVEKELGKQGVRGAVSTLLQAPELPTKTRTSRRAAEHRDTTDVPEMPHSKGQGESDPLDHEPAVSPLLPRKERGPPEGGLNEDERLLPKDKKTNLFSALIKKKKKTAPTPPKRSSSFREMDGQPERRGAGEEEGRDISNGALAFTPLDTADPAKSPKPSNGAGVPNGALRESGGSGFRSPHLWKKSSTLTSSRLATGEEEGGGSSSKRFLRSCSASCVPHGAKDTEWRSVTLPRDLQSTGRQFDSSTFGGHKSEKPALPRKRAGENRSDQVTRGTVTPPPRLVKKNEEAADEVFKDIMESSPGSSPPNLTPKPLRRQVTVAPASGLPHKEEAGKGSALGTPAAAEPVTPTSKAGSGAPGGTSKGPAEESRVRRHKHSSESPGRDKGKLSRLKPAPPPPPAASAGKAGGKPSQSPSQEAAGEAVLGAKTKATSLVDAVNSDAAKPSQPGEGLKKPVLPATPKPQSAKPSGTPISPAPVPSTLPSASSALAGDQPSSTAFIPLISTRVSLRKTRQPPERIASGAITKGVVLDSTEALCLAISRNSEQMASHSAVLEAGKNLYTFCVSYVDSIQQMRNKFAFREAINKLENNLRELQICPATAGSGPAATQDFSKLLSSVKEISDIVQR

Tyrosine-protein kinase BTK (Homo sapiens), sequence (Q06187 whole entry): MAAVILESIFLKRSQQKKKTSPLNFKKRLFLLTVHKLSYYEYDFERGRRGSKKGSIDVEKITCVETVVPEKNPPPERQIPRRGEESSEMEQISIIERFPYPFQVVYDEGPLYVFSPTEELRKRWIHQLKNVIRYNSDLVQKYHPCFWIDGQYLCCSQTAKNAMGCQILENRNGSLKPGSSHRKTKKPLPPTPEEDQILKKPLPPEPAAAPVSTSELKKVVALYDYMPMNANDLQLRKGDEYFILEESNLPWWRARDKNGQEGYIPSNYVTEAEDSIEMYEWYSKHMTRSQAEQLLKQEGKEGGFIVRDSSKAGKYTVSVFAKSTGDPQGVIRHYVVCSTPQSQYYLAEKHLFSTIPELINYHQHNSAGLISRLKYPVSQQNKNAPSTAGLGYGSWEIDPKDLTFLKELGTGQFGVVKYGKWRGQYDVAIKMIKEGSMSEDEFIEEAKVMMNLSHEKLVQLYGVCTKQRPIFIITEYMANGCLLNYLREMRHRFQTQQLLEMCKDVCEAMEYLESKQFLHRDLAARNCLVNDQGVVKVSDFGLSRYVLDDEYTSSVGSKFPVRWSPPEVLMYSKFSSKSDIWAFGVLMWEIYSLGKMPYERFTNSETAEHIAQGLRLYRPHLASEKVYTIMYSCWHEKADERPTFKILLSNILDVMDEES
Serine/threonine-protein kinase PAK 2 (Homo sapiens), sequence (Q13177 whole entry, the tested form may be a part): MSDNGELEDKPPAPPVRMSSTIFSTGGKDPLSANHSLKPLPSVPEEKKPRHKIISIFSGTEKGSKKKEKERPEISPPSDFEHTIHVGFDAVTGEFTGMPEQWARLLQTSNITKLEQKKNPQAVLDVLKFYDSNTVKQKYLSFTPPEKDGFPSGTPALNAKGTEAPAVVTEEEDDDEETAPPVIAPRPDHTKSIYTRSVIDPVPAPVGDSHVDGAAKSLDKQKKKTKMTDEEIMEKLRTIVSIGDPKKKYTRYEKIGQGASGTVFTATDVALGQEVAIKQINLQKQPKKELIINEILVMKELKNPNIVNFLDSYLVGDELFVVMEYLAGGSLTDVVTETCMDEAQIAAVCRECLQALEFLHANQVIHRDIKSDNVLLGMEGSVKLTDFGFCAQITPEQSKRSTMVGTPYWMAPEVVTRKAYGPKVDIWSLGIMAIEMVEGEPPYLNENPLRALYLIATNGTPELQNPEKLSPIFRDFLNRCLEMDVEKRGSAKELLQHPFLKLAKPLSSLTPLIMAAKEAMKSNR
Serine/threonine-protein kinase PAK 5 (Homo sapiens), sequence (Q9P286 whole entry, looked up): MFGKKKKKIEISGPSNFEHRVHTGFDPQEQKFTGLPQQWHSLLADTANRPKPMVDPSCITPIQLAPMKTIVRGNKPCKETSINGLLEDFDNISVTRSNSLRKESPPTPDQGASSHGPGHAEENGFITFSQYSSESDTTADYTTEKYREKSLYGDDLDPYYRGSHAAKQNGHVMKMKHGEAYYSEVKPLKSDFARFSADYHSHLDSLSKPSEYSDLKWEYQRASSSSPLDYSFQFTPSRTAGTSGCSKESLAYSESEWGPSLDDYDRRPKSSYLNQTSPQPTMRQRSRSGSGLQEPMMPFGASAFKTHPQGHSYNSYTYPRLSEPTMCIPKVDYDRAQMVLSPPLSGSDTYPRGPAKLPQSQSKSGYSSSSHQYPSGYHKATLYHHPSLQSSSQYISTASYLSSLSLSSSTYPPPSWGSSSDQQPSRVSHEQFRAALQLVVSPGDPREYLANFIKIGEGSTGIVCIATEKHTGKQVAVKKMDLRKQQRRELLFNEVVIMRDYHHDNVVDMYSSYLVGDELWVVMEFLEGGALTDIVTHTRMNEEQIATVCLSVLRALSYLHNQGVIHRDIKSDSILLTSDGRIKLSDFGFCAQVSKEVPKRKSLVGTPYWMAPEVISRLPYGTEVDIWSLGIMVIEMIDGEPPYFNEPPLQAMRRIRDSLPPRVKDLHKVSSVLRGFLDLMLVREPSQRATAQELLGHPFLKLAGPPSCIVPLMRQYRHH
Tyrosine-protein kinase JAK1 (Homo sapiens), sequence (P23458 whole entry): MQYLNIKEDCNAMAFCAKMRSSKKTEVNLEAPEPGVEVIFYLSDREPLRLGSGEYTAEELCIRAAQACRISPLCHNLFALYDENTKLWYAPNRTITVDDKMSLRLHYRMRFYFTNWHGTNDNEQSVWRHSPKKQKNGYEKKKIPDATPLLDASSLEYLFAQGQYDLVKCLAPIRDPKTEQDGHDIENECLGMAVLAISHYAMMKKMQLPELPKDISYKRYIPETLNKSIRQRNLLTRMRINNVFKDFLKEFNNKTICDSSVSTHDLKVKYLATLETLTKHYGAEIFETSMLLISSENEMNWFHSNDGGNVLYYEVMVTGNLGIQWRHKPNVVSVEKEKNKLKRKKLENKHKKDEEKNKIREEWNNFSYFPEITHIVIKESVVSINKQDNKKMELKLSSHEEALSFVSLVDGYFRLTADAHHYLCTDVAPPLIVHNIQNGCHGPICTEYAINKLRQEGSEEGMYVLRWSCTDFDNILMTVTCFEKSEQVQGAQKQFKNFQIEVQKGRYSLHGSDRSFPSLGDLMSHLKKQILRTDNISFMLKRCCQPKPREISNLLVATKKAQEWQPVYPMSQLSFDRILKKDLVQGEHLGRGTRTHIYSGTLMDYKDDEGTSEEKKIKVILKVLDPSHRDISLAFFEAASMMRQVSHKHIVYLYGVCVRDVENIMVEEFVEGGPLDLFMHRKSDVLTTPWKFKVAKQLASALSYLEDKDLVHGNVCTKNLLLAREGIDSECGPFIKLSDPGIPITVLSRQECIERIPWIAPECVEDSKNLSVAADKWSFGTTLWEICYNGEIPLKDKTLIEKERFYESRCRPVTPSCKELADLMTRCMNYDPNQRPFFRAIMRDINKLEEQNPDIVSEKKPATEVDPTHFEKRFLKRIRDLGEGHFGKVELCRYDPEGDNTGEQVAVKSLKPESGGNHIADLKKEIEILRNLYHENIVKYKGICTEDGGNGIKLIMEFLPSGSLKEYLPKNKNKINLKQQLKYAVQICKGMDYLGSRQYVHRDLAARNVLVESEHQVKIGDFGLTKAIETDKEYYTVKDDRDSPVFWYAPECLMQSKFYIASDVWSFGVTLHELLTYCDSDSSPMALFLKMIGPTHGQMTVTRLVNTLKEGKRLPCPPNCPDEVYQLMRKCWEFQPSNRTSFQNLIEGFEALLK
Serine/threonine-protein kinase B-raf (Homo sapiens), sequence (P15056 whole entry): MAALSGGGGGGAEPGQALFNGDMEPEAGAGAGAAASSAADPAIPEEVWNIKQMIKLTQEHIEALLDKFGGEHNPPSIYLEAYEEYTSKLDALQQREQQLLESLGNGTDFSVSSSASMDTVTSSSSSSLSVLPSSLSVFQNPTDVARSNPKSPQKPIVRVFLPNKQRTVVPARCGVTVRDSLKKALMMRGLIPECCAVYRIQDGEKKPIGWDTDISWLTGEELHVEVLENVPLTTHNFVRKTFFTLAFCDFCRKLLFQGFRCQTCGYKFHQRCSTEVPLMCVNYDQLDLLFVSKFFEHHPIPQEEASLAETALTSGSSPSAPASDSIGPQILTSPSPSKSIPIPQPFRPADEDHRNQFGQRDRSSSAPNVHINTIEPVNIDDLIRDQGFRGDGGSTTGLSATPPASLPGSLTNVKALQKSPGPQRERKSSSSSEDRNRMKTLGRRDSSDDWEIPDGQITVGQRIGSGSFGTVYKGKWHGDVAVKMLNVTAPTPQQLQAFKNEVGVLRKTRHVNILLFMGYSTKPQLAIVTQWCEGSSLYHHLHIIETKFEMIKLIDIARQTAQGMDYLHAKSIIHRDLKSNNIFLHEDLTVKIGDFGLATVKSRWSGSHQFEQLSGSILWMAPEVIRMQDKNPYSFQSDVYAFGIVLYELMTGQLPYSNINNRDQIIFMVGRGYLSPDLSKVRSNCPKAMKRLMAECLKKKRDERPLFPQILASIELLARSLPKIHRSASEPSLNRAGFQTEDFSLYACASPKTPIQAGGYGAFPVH

SMILES: Cc1cccn(-c2ccc(-c3ccc4c(C(=O)NCc5ccncc5)n[nH]c4c3)c(Cl)c2)c1=O
- Activity [1]: 98.8%
- Activity [2]: 33.9%
- Activity [3]: 28%
- Activity [4]: 89.6%
- Activity [5]: 97%
- Activity [6]: 99.2%
- Activity [7]: 88.7%
- Activity [8]: 116%
- Activity [9]: 78%
- Activity [10]: 104%
- Activity [11]: 89.3%
- Activity [12]: 84.4%
- inhibition of growth at 1 µM (HCT-116): 8.73%
- Activity [13]: 99.1%
- Activity [14]: 91.9%
- Activity [15]: 106%
